From ChEMBL document CHEMBL1143227, “Design, synthesis, and in vitro activity of peptidomimetic inhibitors of myeloid differentiation factor 88” (J Med Chem, 2008)
Calls of active or inactive are those of the source. The calls are words filed in the database; no cut-off is given here.

How the values were obtained:
HeLa [1] = test: Inhibition of IL-1-alpha-induced NF-kappaB activation in human HeLa cells at 100 uM; format: functional
Outline: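 HeLa cells are grown in EMEM with 2 mM glutamine, 1% nonessential amino acids, 7.5% FBS and pen/strep. They are seeded at 3 × 10⁵/well, left overnight, then switched to serum-free EMEM. Compound (DMSO, final 100 µM) is added for 6 h at 37 °C, then recombinant human IL-1 5 ng/mL for 30 min. Activated p65 in about 10 µg lysate protein is read by TransAM colorimetric ELISA (A450). % inhibition uses stimulated and unstimulated controls with and without compound.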

[2] = molecular target: Myeloid differentiation primary response protein MyD88 (Homo sapiens) (UniProt Q99836); test: Inhibition of MyD88 homodimerization by yeast two-hybrid assay
Sequence of Myeloid differentiation primary response protein MyD88 (Homo sapiens) (Q99836 whole entry): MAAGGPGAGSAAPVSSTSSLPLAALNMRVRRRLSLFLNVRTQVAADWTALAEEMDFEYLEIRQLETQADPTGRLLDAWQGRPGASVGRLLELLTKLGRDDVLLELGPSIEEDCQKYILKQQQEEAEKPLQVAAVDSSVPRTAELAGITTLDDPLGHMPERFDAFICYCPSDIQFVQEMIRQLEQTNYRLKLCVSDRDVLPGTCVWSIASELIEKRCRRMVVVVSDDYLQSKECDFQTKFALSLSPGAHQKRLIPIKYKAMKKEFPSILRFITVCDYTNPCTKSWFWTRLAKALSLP
Outline: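 Yeast AH109 is cotransformed with AD-MyD88 and BD-MyD88, grown overnight at 30 °C in SGd/-Leu/-Trp, then diluted 1/20 into SGd/-Ade/-His/-Leu/-Trp with compound at a final 100 µM in oxygen-sensor plates. Growth at 30 °C is read by fluorescence (ex 485/em 630 nm, bottom read) every 90 min for 25 readings. Signal is normalized to initial well fluorescence, and growth curves are described by seven curve parameters.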

Mus musculus = test: Decrease in IL-1-beta-dependent IL6 production in mouse at 50 to 200 mg/kg; format: functional, organism-based
HeLa [3] = test: Toxicity against human HeLa cells at 10 uM by MTT assay; format: cell-based
HeLa [4] = test: Inhibition of IL-1-alpha-induced NF-kappaB activation in human HeLa cells at 4 uM; format: functional
HeLa [5] = test: Toxicity against human HeLa cells at 8 uM by MTT assay; format: cell-based
HeLa [6] = test: Toxicity against human HeLa cells at 4 uM by MTT assay; format: cell-based
HeLa [7] = test: Toxicity against human HeLa cells at 20 uM by MTT assay; format: cell-based
HeLa [8] = test: Inhibition of IL-1-alpha-induced NF-kappaB activation in human HeLa cells at 8 uM; format: functional
HeLa [9] = test: Inhibition of IL-1-alpha-induced NF-kappaB activation in human HeLa cells at 10 uM; format: functional
HeLa [10] = test: Inhibition of IL-1-alpha-induced NF-kappaB activation in human HeLa cells at 20 uM; format: functional

Compound	inhibition at 100 µM (HeLa [1]) [%]	Activity [2]	other results
NC(=O)[C@H]1CCS[C@@H]2C[C@]3(CCCN3C(=O)c3nc(NC(=O)COc4ccc(Cl)cc4)n[nH]3)C(=O)N12	17	Active	
NC(=O)[C@H]1CCS[C@@H]2C[C@]3(CCCN3C(=O)Cc3ccc(NC(=O)COc4ccc(Cl)cc4Cl)cc3)C(=O)N12	26	Active	Activity (Mus musculus): Active
NC(=O)CN1CCC[C@]2(CCCN2C(=O)CCNC(=O)c2ccc(NC(=O)Cc3cccc4ccccc34)cc2)C1=O	18	Active	
CC(C)(C)c1ccc(S(=O)(=O)/C=C/C#N)cc1 [BAY-11-7085]			Activity (HeLa [3]): 4%; inhibition at 4 µM (HeLa [4]): 0%; Activity (HeLa [5]): 0%; Activity (HeLa [6]): 0%; Activity (HeLa [7]): 41%; inhibition at 8 µM (HeLa [8]): 35%; inhibition at 10 µM (HeLa [9]): 44%; inhibition at 20 µM (HeLa [10]): 65%
CC(C)[C@H](NC(=O)CCc1ccccc1)C(=O)N1CCCC1	31		
Cc1cnc(C(=O)Nc2ccc(C(=O)NCCC(=O)N3CCC[C@]34C[C@H]3SCC[C@H](C(N)=O)N3C4=O)cc2)cn1	23	Active	
N=C(N)NCCCCNC(=O)c1ccc2cc(NC(=O)CN3C(=O)[C@@H]4C[C@@H](O)CN4C(=O)c4ccccc43)ccc2c1	24	Active	
